Measured values published in ChEMBL document CHEMBL3272266, “Dibenzotropone- and dibenzosuberonecarboxylic acids with bronchodilator activity” (J Med Chem, 1979).
The source made the active and inactive calls. The rule behind the calls is not given here.

Columns and labels:
[1] = Bronchodilator activity in guinea pig trachea assessed as relaxation of tracheal smooth muscle at 0.125 to 0.5 ug/ml after 15 mins relative to aminophylline; type: functional, Cavia porcellus
Summary of the method: (§1)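 Guinea pig trachea cut into rings tied as a chain, in Krebs-Henseleit at 37 °C aerated with 5% CO2/95% O2, resting load 0.2–0.5 g, tone recorded isometrically after stabilization. Sodium salts in water, up to 5 µg/mL, 15-min exposure. Potency estimated against aminophylline by a three- or four-point assay from concentration–relaxation plots, one preparation per agent.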

Cavia porcellus [2] = experiment: Bronchodilator activity in trachea and jugular vein cannulated guinea pig assessed as inhibition of histamine-induced response at 12.5 mg/kg, iv after 5 mins relative to control; type: functional
Summary of the method: (§2)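 Cannulated guinea pigs given histamine phosphate 10 µg/kg iv in buffered saline. Test agent given 5 min later as the sodium salt in water via jugular cannula, one dose per animal, then histamine repeated 5 min after dosing. Percent inhibition = maximum pulmonary resistance after the agent versus before it.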

Cavia porcellus [3] = experiment: Bronchodilator activity in trachea and jugular vein cannulated guinea pig assessed as inhibition of histamine-induced response at 25 mg/kg, iv after 5 mins relative to control; type: functional; summary of the method: as §2
Cavia porcellus [4] = experiment: Bronchodilator activity in trachea and jugular vein cannulated guinea pig assessed as inhibition of histamine-induced response at 6.25 mg/kg, iv after 5 mins relative to control; type: functional; summary of the method: as §2
Cavia porcellus [5] = experiment: Toxicity in trachea and jugular vein cannulated histamine-induced guinea pig assessed as severe airway constriction at 25 mg/kg, iv; type: organism-based; design: dose 25 mg/kg, route intravenous; settings: in vivo
Summary of the method: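 Guinea pigs cannulated in the jugular vein dosed iv with the sodium salt in water. Animals showing severe airway constriction after dosing were recorded and received no histamine challenge.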

Cavia porcellus [6] = experiment: Bronchodilator activity in guinea pig assessed as protection against histamine aerosol-induced bronchoconstriction at 100 mg/kg, ip treated for 15 mins prior to histamine aerosol-challenge measured after 5 mins relative to control; type: functional; settings: route intraperitoneal
Summary of the method: (§3)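 Guinea pigs in groups of eight; a control group of eight is first confirmed to collapse. Compound given ip 15 min or orally 30 min before exposure to 0.04% aqueous histamine aerosol for 5 min. Percent protection = 100 × animals not collapsing during the 5-min exposure / total animals. Significance by chi-square with Yates correction against 66 control animals.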

[7] = Bronchodilator activity in guinea pig trachea assessed as relaxation of tracheal smooth muscle at 0.05 to 0.5 ug/ml after 15 mins relative to aminophylline; type: functional, Cavia porcellus; summary of the method: as §1
[8] = (§4) Bronchodilator activity in guinea pig trachea assessed as relaxation of tracheal smooth muscle at 0.5 to 5 ug/ml after 15 mins relative to aminophylline; type: functional, Cavia porcellus; summary of the method: as §1
Cavia porcellus [9] = experiment: Bronchodilator activity in guinea pig assessed as protection against histamine aerosol-induced bronchoconstriction at 50 mg/kg, ip treated for 15 mins prior to histamine aerosol-challenge measured after 5 mins relative to control; type: functional; settings: route intraperitoneal
[10] = Bronchodilator activity in guinea pig trachea assessed as relaxation of tracheal smooth muscle at 0.005 to 5 ug/ml after 15 mins relative to aminophylline; type: functional, Cavia porcellus; summary of the method: as §1
Cavia porcellus [11] = experiment: Bronchodilator activity in trachea and jugular vein cannulated guinea pig assessed as inhibition of histamine-induced response at 3.175 mg/kg, iv after 5 mins relative to control; type: functional; summary of the method: as §2
Cavia porcellus [12] = experiment: Bronchodilator activity in guinea pig assessed as protection against histamine aerosol-induced bronchoconstriction at 200 mg/kg, po treated for 30 mins prior to histamine aerosol-challenge measured after 5 mins; type: functional, organism-based; design: dose 200 mg/kg; summary of the method: as §3
Cavia porcellus [13] = species: Cavia porcellus; experiment: as §4; type: functional; summary of the method: as §1
Cavia porcellus [14] = experiment: Bronchodilator activity in guinea pig assessed as protection against histamine aerosol-induced bronchoconstriction at 90 mg/kg, ip treated for 15 mins prior to histamine aerosol-challenge measured after 5 mins relative to control; type: functional; settings: route intraperitoneal; summary of the method: as §3
Cavia porcellus [15] = experiment: Bronchodilator activity in guinea pig assessed as protection against histamine aerosol-induced bronchoconstriction at 90 mg/kg, po treated for 30 mins prior to histamine aerosol-challenge measured after 5 mins; type: functional, organism-based; design: dose 90 mg/kg; summary of the method: as §3
Cavia porcellus [16] = experiment: Bronchodilator activity in guinea pig assessed as protection against histamine aerosol-induced bronchoconstriction at 75 mg/kg, ip treated for 15 mins prior to histamine aerosol-challenge measured after 5 mins relative to control; type: functional; settings: route intraperitoneal

| Structure (SMILES) | Activity (Cavia porcellus [6]) [%] | other results |
| --- | --- | --- |
| O=C([O-])c1ccc2c(c1)C(=O)c1cc(Br)ccc1CC2.[Na+] |  | fold change (FC) [1]: 10; inhibition in vivo at 12.5 mg/kg (Cavia porcellus [2]): 0%; inhibition in vivo at 25 mg/kg (Cavia porcellus [3]): 61% |
| O=C([O-])c1ccc2c(c1)CCc1ccc(Cl)cc1C2=O.[Na+] |  | inhibition in vivo at 12.5 mg/kg (Cavia porcellus [2]): 24%; inhibition in vivo at 6.25 mg/kg (Cavia porcellus [4]): 0%; Activity (Cavia porcellus [5]): Toxic |
| Cc1cccc2c1CCc1cc(C(=O)O)ccc1C2=O [listing 1 of 2 here] | 87.5 |  |
| O=C(O)c1ccc2ccc3ccc(Cl)cc3c(=O)c2c1 | 0 |  |
| O=C([O-])c1ccc2c(c1)C(=O)c1ccccc1CC2.[Na+] |  | fold change (FC) [7]: 7 |
| O=C(O)c1ccc2c(=O)c3cccc(F)c3ccc2c1 [listing 1 of 2 here] | 25 |  |
| O=C(O)c1ccc2c(c1)CCc1c(Cl)cccc1C2=O [listing 1 of 2 here] | 75 |  |
| CC(=O)c1ccc2ccc3ccc(C(=O)O)cc3c(=O)c2c1 | 37.5 |  |
| N#Cc1ccc2c(c1)C(=O)c1cc(C(=O)[O-])ccc1CC2.[Na+] |  | fold change (FC) [7]: 5 |
| CC(=O)c1ccc2c(c1)C(=O)c1ccc(C(=O)O)cc1CC2 | 25 |  |
| O=C([O-])c1ccc2c(c1)CCc1ccc(Br)cc1C2=O.[Na+] |  | fold change (FC) [8]: 7 |
| O=C(O)c1ccc2c(c1)CCc1cc(Br)ccc1C2=O | 25 |  |
| Cc1ccc2c(c1)C(=O)c1ccc(C(=O)O)cc1CC2 | 62.5 |  |
| O=C(O)c1ccc2ccc3ccc(C(=O)O)cc3c(=O)c2c1 | 25 |  |
| CC(C)c1ccc2c(c1)C(=O)c1ccc(C(=O)O)cc1CC2 | 62.5 |  |
| O=C(O)c1ccc2c(c1)CCc1ccc(Cl)cc1C2=O | 0 |  |
| O=C(O)c1ccc2c(c1)C(=O)c1ccc(Cl)cc1CC2 | 25 |  |
| COc1ccc2c(c1)C(=O)c1ccc(C(=O)O)cc1CC2 [listing 1 of 2 here] | 50 |  |
| O=C(O)c1ccc2c(c1)C(=O)c1cc(O)ccc1CC2 | 12.5 |  |
| O=C(O)c1cccc2c(=O)c3ccccc3ccc12 | 12.5 |  |
| O=C([O-])c1ccc2c(c1)CCc1c(Cl)cccc1C2=O.[Na+] |  | inhibition in vivo at 12.5 mg/kg (Cavia porcellus [2]): 76%; Activity (Cavia porcellus [5]): Toxic |
| O=C(O)c1ccc2c(c1)CCc1ccccc1C2=O [listing 1 of 3 here] |  | inhibition in vivo at 12.5 mg/kg (Cavia porcellus [2]): 0%; inhibition in vivo at 25 mg/kg (Cavia porcellus [3]): 11% |

| Structure (SMILES) | Activity (Cavia porcellus [6]) [%] | other results |
| --- | --- | --- |
| O=C(O)c1ccc2ccc3ccccc3c(=O)c2c1 | 62.5 |  |
| Cc1ccc2c(c1)CCc1cc(C(=O)[O-])ccc1C2=O.[Na+] |  | inhibition in vivo at 12.5 mg/kg (Cavia porcellus [2]): 0%; Activity (Cavia porcellus [5]): Toxic |
| O=C(O)c1ccc2c(c1)CCc1ccccc1C2=O [listing 2 of 3 here] | 62.5 |  |
| O=C(O)c1cc2ccccc2c(=O)c2ccccc12 | 0 |  |
| O=C(O)c1ccc2c(=O)c3cc(Cl)cc(Cl)c3ccc2c1 | 0 |  |
| CC(C)c1ccc2c(c1)C(=O)c1cc(C(=O)O)ccc1CC2 | 25 |  |
| CC(C)Oc1ccc2c(c1)C(=O)c1ccc(C(=O)O)cc1CC2 | 50 |  |
| O=C(O)c1ccc2c(=O)c3cccc(F)c3ccc2c1 [listing 2 of 2 here] |  | inhibition in vivo at 12.5 mg/kg (Cavia porcellus [2]): 22%; inhibition in vivo at 25 mg/kg (Cavia porcellus [3]): 43% |
| CC(C)c1ccc2c(c1)C(=O)c1cc(C(=O)[O-])ccc1CC2.[Na+] |  | fold change (FC) [8]: 5 |
| Cc1ccc2c(c1)CCc1cc(C(=O)O)ccc1C2=O | 12.5 |  |
| CC(C)Oc1ccc2c(c1)C(=O)c1cc(C(=O)O)ccc1CC2 |  | Activity (Cavia porcellus [9]): 0% |
| O=C([O-])c1ccc2c(c1)C(=O)c1cc(Cl)ccc1CC2.[Na+] |  | fold change (FC) [10]: 25 |
| Cc1cccc2c1CCc1cc(C(=O)O)ccc1C2=O [listing 2 of 2 here] |  | inhibition in vivo at 12.5 mg/kg (Cavia porcellus [2]): 0%; inhibition in vivo at 25 mg/kg (Cavia porcellus [3]): 0%; inhibition in vivo at 6.25 mg/kg (Cavia porcellus [4]): 0%; inhibition in vivo at 3.175 mg/kg (Cavia porcellus [11]): 0% |
| O=C(O)c1ccc2c(c1)CCc1ccc(Br)cc1C2=O | 50 |  |
| O=C(O)c1ccc2c(c1)CCc1c(Cl)cccc1C2=O [listing 2 of 2 here] |  | Activity (Cavia porcellus [12]): inactive |
| N#Cc1ccc2c(c1)CCc1ccc(C(=O)O)cc1C2=O | 12.5 |  |
| O=C(O)c1ccc2c(c1)C(=O)c1ccc(Br)cc1CC2 | 0 |  |
| CC(C)c1ccc2c(c1)C(=O)c1ccc(C(=O)[O-])cc1CC2.[Na+] |  | fold change (FC) [1]: 10 |
| O=C(O)c1ccc2c(=O)c3ccccc3ccc2c1 | 0 |  |
| COc1ccc2c(c1)C(=O)c1cc(C(=O)O)ccc1CC2 | 50 |  |
| O=C(O)c1cccc2c1CCc1ccccc1C2=O | 0 |  |
| COc1ccc2c(c1)C(=O)c1ccc(C(=O)O)cc1CC2 [listing 2 of 2 here] |  | inhibition in vivo at 12.5 mg/kg (Cavia porcellus [2]): 13%; inhibition in vivo at 25 mg/kg (Cavia porcellus [3]): 68% |

| Structure (SMILES) | Activity (Cavia porcellus [6]) [%] | other results |
| --- | --- | --- |
| O=C(O)c1ccc2c(c1)CCc1ccccc1C2=O [listing 3 of 3 here] |  | Activity (Cavia porcellus [13]): inactive |
| O=C(O)c1ccc2c(c1)CCc1c(F)cccc1C2=O | 75 |  |
| O=C(O)c1ccc2c(c1)CCc1c(Br)cccc1C2=O [listing 1 of 2 here] |  | Activity (Cavia porcellus [14]): 75% |
| CC(C)Oc1ccc2c(c1)C(=O)c1cc(C(=O)[O-])ccc1CC2.[Na+] |  | fold change (FC) [7]: 0.5 |
| O=C(O)c1ccc2c(c1)CCc1c(Cl)cc(Cl)cc1C2=O | 50 |  |
| COc1ccc2c(c1)CCc1cc(C(=O)O)ccc1C2=O [listing 1 of 2 here] | 37.5 |  |
| O=C(O)c1ccc2c(c1)C(=O)c1ccccc1CC2 | 0 |  |
| O=C(O)c1ccc2c(c1)C(=O)c1cc(Cl)ccc1CC2 | 25 |  |
| O=C(O)c1ccc2c(c1)CCc1c(Br)cccc1C2=O [listing 2 of 2 here] |  | inhibition in vivo at 12.5 mg/kg (Cavia porcellus [2]): 46%; inhibition in vivo at 25 mg/kg (Cavia porcellus [3]): 77%; inhibition in vivo at 6.25 mg/kg (Cavia porcellus [4]): 0% |
| CC(=O)c1ccc2c(c1)C(=O)c1cc(C(=O)O)ccc1CC2 | 62.5 |  |
| Cc1cc(C)c2c(c1)C(=O)c1cc(C(=O)O)ccc1CC2 | 37.5 |  |
| CC(C)Oc1ccc2ccc3ccc(C(=O)O)cc3c(=O)c2c1 | 62.5 |  |
| O=C(O)c1ccc2c(c1)C(=O)c1cc(Br)ccc1CC2 | 62.5 |  |
| O=C(O)c1ccc2c(=O)c3cccc(Br)c3ccc2c1 | 25 |  |
| CC(C)c1cccc2c1CCc1cc(C(=O)O)ccc1C2=O | 25 | Activity (Cavia porcellus [15]): inactive |
| O=C(O)c1ccc2ccc3ccc(Br)cc3c(=O)c2c1 | 12.5 |  |
| O=C(O)c1ccc2c(c1)C(=O)c1cccc(Br)c1CC2 | 0 |  |
| O=C([O-])c1ccc2c(c1)CCc1c(Cl)cc(Cl)cc1C2=O.[Na+] |  | inhibition in vivo at 12.5 mg/kg (Cavia porcellus [2]): 53%; Activity (Cavia porcellus [5]): Toxic |
| N#Cc1ccc2c(c1)C(=O)c1cc(C(=O)O)ccc1CC2 | 0 |  |
| Cn1c(=O)c2[nH]cnc2n(C)c1=O.Cn1c(=O)c2[nH]cnc2n(C)c1=O.NCCN [AMINOPHYLLINE] | 75 | Activity (Cavia porcellus [9]): 25%; Activity (Cavia porcellus [16]): 50% |
| CC(=O)c1ccc2c(c1)C(=O)c1cc(C(=O)[O-])ccc1CC2.[Na+] |  | fold change (FC) [7]: <1 |
| COc1ccc2c(c1)CCc1cc(C(=O)O)ccc1C2=O [listing 2 of 2 here] |  | inhibition in vivo at 25 mg/kg (Cavia porcellus [3]): 20% |
